Among the data in ChEMBL document CHEMBL4680135, “Design, synthesis and biological evaluation of indole-2-carboxylic acid derivatives as IDO1/TDO dual inhibitors” (Eur J Med Chem, 2020) are IC50 values, retold here.

Assay [1] has as its target Indoleamine 2,3-dioxygenase 1 (Homo sapiens, UniProt P14902). Kind of assay: Inhibition of recombinant human IDO1 assessed as reduction in kynurenine formation using L-tryptophan as substrate incubated for 45 mins by microplate reader assay.
For assay [2], the target named is Tryptophan 2,3-dioxygenase (Homo sapiens, UniProt P48775). Kind of assay: Inhibition of recombinant human TDO assessed as reduction in kynurenine formation using L-tryptophan as substrate incubated for 45 mins by microplate reader assay. In outline:
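Purified recombinant human TDO (0.05 μM) in 100 mM potassium phosphate pH 6.5 with 40 mM neutralized ascorbate, 200 μg/mL catalase, 20 μM methylene blue, L-Trp substrate and compound; 37 °C, 45 min. Stopped with 30% TCA, 65 °C 15 min, then 2% p-dimethylaminobenzaldehyde in acetic acid; absorbance 490 nm; IC50 by curve fitting.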

Broadly, the IC50 is the midpoint of a concentration-inhibition curve.

Sequence of Indoleamine 2,3-dioxygenase 1 (P14902 whole entry): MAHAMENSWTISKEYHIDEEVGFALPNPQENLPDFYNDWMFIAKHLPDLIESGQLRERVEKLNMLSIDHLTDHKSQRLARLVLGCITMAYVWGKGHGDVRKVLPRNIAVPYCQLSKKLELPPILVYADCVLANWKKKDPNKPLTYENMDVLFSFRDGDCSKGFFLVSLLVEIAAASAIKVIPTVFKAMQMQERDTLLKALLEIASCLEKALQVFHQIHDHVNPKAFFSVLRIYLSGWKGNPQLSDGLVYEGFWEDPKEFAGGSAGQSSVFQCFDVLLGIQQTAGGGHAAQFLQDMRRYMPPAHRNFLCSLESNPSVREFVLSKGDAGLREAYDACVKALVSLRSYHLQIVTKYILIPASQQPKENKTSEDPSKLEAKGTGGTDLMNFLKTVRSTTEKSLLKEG
Sequence of Tryptophan 2,3-dioxygenase (P48775 whole entry): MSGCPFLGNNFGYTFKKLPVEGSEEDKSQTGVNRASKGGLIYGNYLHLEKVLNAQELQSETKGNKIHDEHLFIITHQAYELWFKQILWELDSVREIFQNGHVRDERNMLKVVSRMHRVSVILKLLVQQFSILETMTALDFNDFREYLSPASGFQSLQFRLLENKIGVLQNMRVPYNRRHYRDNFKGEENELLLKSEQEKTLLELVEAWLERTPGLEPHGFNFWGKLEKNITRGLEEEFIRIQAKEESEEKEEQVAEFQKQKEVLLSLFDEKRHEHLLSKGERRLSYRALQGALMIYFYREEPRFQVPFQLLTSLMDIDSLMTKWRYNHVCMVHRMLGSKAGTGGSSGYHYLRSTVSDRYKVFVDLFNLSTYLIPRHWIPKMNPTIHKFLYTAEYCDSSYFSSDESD

Take `COc1ccc(Nc2cc(NC(C)=O)cc3[nH]c(C(=O)O)cc23)nc1`: the IC50 in assay [1] turned out to be 4.73 µM; in assay [2] it was 5.27 µM. In the same order, the values of `CC(=O)Nc1cc(Nc2cccc3[nH]ncc23)c2cc(C(=O)O)[nH]c2c1` are 7.52 µM and 6.78 µM.

Consider `O=C(O)c1cc2c(Nc3ccc(F)c(OC(F)(F)F)c3)ccc(F)c2[nH]1`, for which the values for the IC50 in assay [1] and in assay [2] were 16.3 µM and 16.5 µM, respectively.

As for `N/C(=N\O)c1cc2c(Nc3ccc(F)c(Cl)c3)ccc(F)c2[nH]1`, the IC50 in assay [1] was more than 100 µM. Still for that read-out and setting: then `OCc1cc2c(Nc3ccc(F)c(Cl)c3)ccc(F)c2[nH]1`, with more than 100 µM. Take `O=C(O)c1cc2c(Nc3ccc(F)c(Cl)c3)cc([N+](=O)[O-])cc2[nH]1`: the IC50 in assay [1] and in assay [2] was more than 100 µM each time. For the compound `COc1cc(Cl)cc(Nc2ccc(F)c3[nH]c(C(=O)O)cc23)c1`, the IC50 in assay [1] was more than 100 µM. Still for that read-out and setting: in the case of `O=C(O)c1cc2c(Nc3ccc(F)c(Cl)c3)cccc2[nH]1` it was more than 100 µM. Regarding `O=C(O)c1cc2c(Nc3ccc(F)c(Cl)c3)ccc(F)c2[nH]1`, the IC50 was 40.7 µM in assay [1] and 99.2 µM in assay [2]. In the case of `COc1cc(Nc2ccc(F)c3[nH]c(C(=O)O)cc23)cc(C(F)(F)F)c1`, the IC50 in assay [1] was more than 100 µM. With `CC(=O)Nc1cc(Nc2ccc(F)nc2)c2cc(C(=O)O)[nH]c2c1`, the half-maximal inhibitory concentration (IC50) in assay [1] came out at 38.5 µM; in assay [2], 46.1 µM. For `CC(=O)Nc1cc(Nc2ccc(F)c(OCC3CC3)c2)c2cc(C(=O)O)[nH]c2c1`, in that order: 3.11 µM and 4.09 µM.

Consider `CCCOc1cc(Nc2cc(NC(C)=O)cc3[nH]c(C(=O)O)cc23)ccc1F`, for which the values for the IC50 in assay [1] and in assay [2] were 1.48 µM and 4.46 µM, respectively. For `COc1cc(Nc2ccc(F)c3[nH]c(C(=O)O)cc23)cc(OC)c1OC`, in that order: 22.2 µM and 23.3 µM.

Regarding `Cc1cc(Nc2ccc(F)c(Cl)c2)c2cc(C(=O)O)[nH]c2c1`, the IC50 turned out to be 35.6 µM in assay [1] and 22.5 µM in assay [2]. In the same order, the values of `CCOc1cc(Nc2cc(NC(C)=O)cc3[nH]c(C(=O)O)cc23)ccc1F` are 2.2 µM and 5.13 µM. `Cc1cc(Nc2ccc(F)c(Cl)c2)c2cc(C(=O)O)n(C)c2c1`: the half-maximal inhibitory concentration (IC50) in assay [1] was more than 100 µM. For `O=C(O)c1cc2c(Nc3ccc(Cl)c(Cl)c3)ccc(F)c2[nH]1`, the IC50 in assay [1] was more than 100 µM.

For `CC(=O)Nc1cc(Nc2ccc(F)c(OCc3ccccc3)c2)c2cc(C(=O)O)[nH]c2c1`, the IC50 in assay [1] is 10 µM; in assay [2], 5.24 µM. As to `O=C(O)c1cc2c(Nc3cc(Br)ccc3F)ccc(F)c2[nH]1`, the IC50 turned out to be 28.1 µM in assay [1] and 41.4 µM in assay [2]. Turning to `O=C(O)c1cc2c(Nc3ccc(C(F)(F)F)c(Cl)c3)ccc(F)c2[nH]1`, the IC50 in assay [1] was more than 100 µM.

Turning to `O=C(O)c1cc2c(Nc3ccc(F)c(Cl)c3)cc(F)cc2[nH]1`, the IC50 in assay [1] was more than 100 µM. Regarding `CC(=O)Nc1cc(Nc2ccc(F)cc2)c2cc(C(=O)O)[nH]c2c1`, the IC50 in assay [1] was determined as 5.28 µM; in assay [2], 7.69 µM. Consider `O=C(O)c1cc2c(Sc3ccc(F)c(Cl)c3)ccc(F)c2[nH]1`, for which the IC50 in assay [1] was more than 100 µM. In the case of `CC(=O)Nc1cc(Nc2ccc(C(F)(F)F)cc2)c2cc(C(=O)O)[nH]c2c1`, the concentration for half-maximal inhibition (IC50) worked out at 55.5 µM in assay [1] and 23.2 µM in assay [2]. In the same order, the values of `COc1cc(Nc2cc(NC(C)=O)cc3[nH]c(C(=O)O)cc23)ccc1F` are 1.23 µM and 2.49 µM.

`COc1ccc(Nc2ccc(F)c(Cl)c2)c2cc(C(=O)O)[nH]c12`: the figures for the half-inhibitory concentration (IC50) in assay [1] and in assay [2] were 32.4 µM and 19.5 µM, respectively. Consider `Fc1ccc(Nc2ccc(F)c3[nH]ccc23)cc1Cl`, for which the IC50 in assay [1] is more than 100 µM. Still for that read-out and setting: then `CC(=O)Nc1cc(Nc2ccc(F)c(Cl)c2)c2cc(C(=O)O)sc2c1`, with more than 100 µM; and `N#Cc1cc2c(Nc3ccc(F)c(Cl)c3)ccc(F)c2[nH]1`, with more than 100 µM. `CCNC1=C/C(=N\c2ccc(F)c(Cl)c2)c2cc(C(=O)O)[nH]c2C1=O`: the IC50 in assay [1] is 0.018 µM; in assay [2] it was 0.025 µM. For `O=C(O)c1cc2c(Nc3ccc(F)c(Br)c3)ccc(F)c2[nH]1`, in that order: 9.93 µM and 10.5 µM. As for `N#Cc1ccc(Nc2ccc(F)c(Cl)c2)c2cc(C(=O)O)[nH]c12`, the concentration for half-maximal inhibition (IC50) in assay [1] was more than 100 µM. In the case of `CC(=O)Nc1cc(Nc2ccc(F)cn2)c2cc(C(=O)O)[nH]c2c1`, the figures for the concentration for half-maximal inhibition (IC50) in assay [1] and in assay [2] were 10.8 µM and 11.7 µM, respectively.

As to `CC(=O)Nc1cc(Nc2ccc(F)c(-c3ccsc3)c2)c2cc(C(=O)O)[nH]c2c1`, the IC50 turned out to be 3.89 µM in assay [1] and 2.53 µM in assay [2]. For `COc1ccc(Nc2cc(NC(C)=O)cc3[nH]c(C(=O)O)cc23)cc1`, in that order: 1.71 µM and 3.01 µM. As for `O=C(O)c1cc2c(Nc3cccc4[nH]ccc34)ccc(F)c2[nH]1`, the IC50 in assay [1] is more than 100 µM. Same read-out and setting: then `O=C(O)c1cc2c(Nc3ccc(F)c(Cl)c3)ccc(Cl)c2[nH]1`, with more than 100 µM.

Turning to `CC(=O)Nc1cc(Nc2ccc(F)c(OC(F)(F)F)c2)c2cc(C(=O)O)[nH]c2c1`, the figures for the IC50 in assay [1] and in assay [2] were 1.37 µM and 3.62 µM, respectively. As for `COc1ccc(C(=O)O)c(Nc2ccc(F)c3[nH]c(C(=O)O)cc23)c1`, the IC50 in assay [1] is more than 100 µM. On to `CC(=O)Nc1cc(Nc2ccc(OC(F)(F)F)cc2)c2cc(C(=O)O)[nH]c2c1`, for which the IC50 in assay [1] was 23.7 µM; in assay [2], 5.71 µM. Regarding `CC(=O)Nc1cc(Nc2ccc(F)c(OC(C)C)c2)c2cc(C(=O)O)[nH]c2c1`, the results for the IC50 in assay [1] and in assay [2] were 3.09 µM and 6.46 µM, respectively. With `COc1ccc(Nc2cc(NC(C)=O)cc3[nH]c(C(=O)O)cc23)cn1`, the concentration for half-maximal inhibition (IC50) in assay [1] amounted to 3.41 µM; in assay [2] it was 3.62 µM. Regarding `O=C(Cc1ccc(F)c(Cl)c1)Nc1ccc(F)c2[nH]c(C(=O)O)cc12`, in assay [1], the IC50 was more than 100 µM.

For the compound `O=C(NO)c1cc2c(Nc3ccc(F)c(Cl)c3)ccc(F)c2[nH]1`, the IC50 in assay [1] was more than 100 µM.

As to `COc1cc(Nc2ccc(F)c(Cl)c2)c2cc(C(=O)O)[nH]c2c1`, the IC50 in assay [1] is more than 100 µM.

`NC(=O)c1cc2c(Nc3ccc(F)c(Cl)c3)ccc(F)c2[nH]1`: the IC50 in assay [1] was more than 100 µM. As to `CC(=O)Nc1cc(Nc2ccc(OC(F)F)cc2)c2cc(C(=O)O)[nH]c2c1`, the results for the IC50 in assay [1] and in assay [2] were 3.18 µM and 5.5 µM, respectively.

With `O=C(Nc1ccc(F)c(Cl)c1)Nc1ccc(F)c2[nH]c(C(=O)O)cc12`, the half-maximal inhibitory concentration (IC50) in assay [1] is more than 100 µM. On to `O=C(O)c1cc2c(Nc3ccc(F)c4[nH]c(C(=O)O)cc34)ccc(F)c2[nH]1`, for which the IC50 in assay [1] was 2.72 µM; in assay [2] it was 3.48 µM. Take `CC(=O)Nc1ccc(Nc2ccc(F)c(Cl)c2)c2cc(C(=O)O)[nH]c12`: the IC50 in assay [1] is more than 100 µM. Take `CC(=O)Nc1cc(Nc2ccc(F)c(F)c2)c2cc(C(=O)O)[nH]c2c1`: the IC50 was 1.17 µM in assay [1] and 1.55 µM in assay [2]. For `COc1cc(Nc2ccc(F)c3[nH]c(C(=O)O)cc23)ccc1F`, in that order: 54.4 µM and 31.4 µM. Turning to `O=C(O)c1cc2c(Nc3ccc(F)c4[nH]ccc34)ccc(F)c2[nH]1`, the half-maximal inhibitory concentration (IC50) in assay [1] was more than 100 µM. On to `CC(=O)Nc1cc(Nc2ccc(F)c(OCC(F)(F)F)c2)c2cc(C(=O)O)[nH]c2c1`, for which the results for the IC50 in assay [1] and in assay [2] were 4.62 µM and 9.63 µM, respectively. With `O=C(O)c1cc2c(Nc3ccc(F)c(F)c3)ccc(F)c2[nH]1`, the IC50 in assay [1] was more than 100 µM. On the same count and under the same terms, then `Cc1ccc(Nc2ccc(F)c(Cl)c2)c2cc(C(=O)O)[nH]c12`, with more than 100 µM. For `O[C@H](C[C@H]1c2c(F)cccc2-c2cncn21)[C@H]1CC[C@H](O)CC1` [NAVOXIMOD], the IC50 in assay [2] was 0.8 µM.

Take `CC(=O)Nc1cc(Nc2ccc(F)c(Cl)c2)c2cc(C(=O)O)[nH]c2c1`: the values for the IC50 in assay [1] and in assay [2] were 8.4 µM and 8.48 µM, respectively. In the same order, the values of `N#Cc1cc(Nc2ccc(F)c(Cl)c2)c2cc(C(=O)O)[nH]c2c1` are more than 100 µM and more than 100 µM. On to `O=C(Nc1ccc(F)c2[nH]c(C(=O)O)cc12)c1ccc(F)c(Cl)c1`, for which the IC50 in assay [1] was more than 100 µM. Turning to `O=C(O)c1cc2c(NCc3ccc(F)c(Cl)c3)ccc(F)c2[nH]1`, in assay [1], the IC50 was more than 100 µM. On the same count and under the same terms, then `O=C(O)c1cc2c(C(=O)Nc3ccc(F)c(Cl)c3)ccc(F)c2[nH]1`, with more than 100 µM. Take `CC(=O)Nc1cc(Nc2ccc(F)c(C3CC3)c2)c2cc(C(=O)O)[nH]c2c1`: the results for the IC50 in assay [1] and in assay [2] were 2.95 µM and 5.45 µM, respectively. In the same order, the values of `CC(=O)Nc1cc(Nc2ccc(F)c(C)c2)c2cc(C(=O)O)[nH]c2c1` are 1.83 µM and 1.7 µM. In the case of `O=C(O)c1cc2c(Nc3ccc(OC(F)(F)F)c(Cl)c3)ccc(F)c2[nH]1`, the IC50 in assay [1] was more than 100 µM. With `COc1ccc(Nc2ccc(F)c3[nH]c(C(=O)O)cc23)cc1Cl`, the half-maximal inhibitory concentration (IC50) in assay [1] is more than 100 µM. As to `CC(=O)Nc1cc(Nc2ccc(F)c(Oc3ccccc3)c2)c2cc(C(=O)O)[nH]c2c1`, the concentration for half-maximal inhibition (IC50) in assay [1] amounted to 5.83 µM; in assay [2], 1.44 µM. Turning to `Cn1c(C(=O)O)cc2c(Nc3ccc(F)c(Cl)c3)ccc(F)c21`, the IC50 in assay [1] was more than 100 µM. On the same count and under the same terms, in the case of `N#Cc1cc(Nc2ccc(F)c3[nH]c(C(=O)O)cc23)ccc1F` it was more than 100 µM; in that of `O=C(O)c1cc2c(Nc3ccc(F)c(Cl)c3)ccc([N+](=O)[O-])c2[nH]1`, more than 100 µM. Consider `Cc1cc2c(Nc3ccc(F)c(Cl)c3)ccc(F)c2[nH]1`, for which the IC50 in assay [1] was more than 100 µM. As to `CCNc1cc(Nc2ccc(F)c(Cl)c2)c2cc(C(=O)O)[nH]c2c1`, the IC50 stood at 1.75 µM in assay [1] and 3.53 µM in assay [2].

As for `O=C(O)c1cc2c(Nc3ccc(F)c(Cl)c3)cc(Cl)cc2[nH]1`, in assay [1], the IC50 is more than 100 µM.
